In ChEMBL document CHEMBL1149785, “Synthesis and biological evaluation of helicid analogues as novel acetylcholinesterase inhibitors” (Eur J Med Chem, 2008):
Calls of active or inactive are those of the source. No cut-off for these calls is given here.

Experiments:
Acetylcholinesterase = Acetylcholinesterase (Electrophorus electricus, UniProt O42275); test: Inhibition of Electrophorus electricus AChE by Ellman's method
Cholinesterase = Cholinesterase (Equus caballus, UniProt P81908); test: Inhibition of horse serum BuChE by Ellman's method
Chain of Cholinesterase (P81908 whole entry): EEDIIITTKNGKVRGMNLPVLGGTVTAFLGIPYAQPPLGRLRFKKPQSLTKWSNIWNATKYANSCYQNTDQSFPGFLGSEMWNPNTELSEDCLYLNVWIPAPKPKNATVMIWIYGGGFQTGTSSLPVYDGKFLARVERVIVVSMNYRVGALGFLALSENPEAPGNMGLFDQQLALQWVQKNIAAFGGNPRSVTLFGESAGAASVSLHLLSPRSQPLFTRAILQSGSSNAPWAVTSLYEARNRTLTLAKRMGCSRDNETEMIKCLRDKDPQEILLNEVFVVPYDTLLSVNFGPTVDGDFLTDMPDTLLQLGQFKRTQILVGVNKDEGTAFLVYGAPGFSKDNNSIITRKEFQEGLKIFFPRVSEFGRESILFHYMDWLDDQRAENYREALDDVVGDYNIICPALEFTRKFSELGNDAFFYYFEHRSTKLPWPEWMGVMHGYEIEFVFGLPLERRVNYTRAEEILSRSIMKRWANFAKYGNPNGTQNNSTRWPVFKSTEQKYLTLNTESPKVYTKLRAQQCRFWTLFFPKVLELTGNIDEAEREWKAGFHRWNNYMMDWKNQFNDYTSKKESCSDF

[1] = target: Cholinesterase (Equus caballus) (UniProt P81908); test: Inhibition of horse serum BuChE upto 500 uM by Ellman's method
Chain of Cholinesterase (Equus caballus) (P81908 whole entry): as above
Summary of the method: (§1)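 Modified Ellman assay with acetylthiocholine (AChE) or butyrylthiocholine (BuChE) as substrate, from 0.075 M stock solutions, and DTNB from a 0.01 M stock, in phosphate buffer. Enzyme, DTNB and test compound were pre-incubated for 15 min at 37 °C, then substrate was added. Absorbance was read at 412 nm for 1 min. Five concentrations, normally 10^-4 to 10^-9 M, each in triplicate.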

[2] = target: Acetylcholinesterase (Electrophorus electricus) (UniProt O42275); test: Inhibition of Electrophorus electricus AChE upto 500 uM by Ellman's method; summary of the method: as §1
Chain of Acetylcholinesterase (Electrophorus electricus) (O42275 24-633 limits assumed): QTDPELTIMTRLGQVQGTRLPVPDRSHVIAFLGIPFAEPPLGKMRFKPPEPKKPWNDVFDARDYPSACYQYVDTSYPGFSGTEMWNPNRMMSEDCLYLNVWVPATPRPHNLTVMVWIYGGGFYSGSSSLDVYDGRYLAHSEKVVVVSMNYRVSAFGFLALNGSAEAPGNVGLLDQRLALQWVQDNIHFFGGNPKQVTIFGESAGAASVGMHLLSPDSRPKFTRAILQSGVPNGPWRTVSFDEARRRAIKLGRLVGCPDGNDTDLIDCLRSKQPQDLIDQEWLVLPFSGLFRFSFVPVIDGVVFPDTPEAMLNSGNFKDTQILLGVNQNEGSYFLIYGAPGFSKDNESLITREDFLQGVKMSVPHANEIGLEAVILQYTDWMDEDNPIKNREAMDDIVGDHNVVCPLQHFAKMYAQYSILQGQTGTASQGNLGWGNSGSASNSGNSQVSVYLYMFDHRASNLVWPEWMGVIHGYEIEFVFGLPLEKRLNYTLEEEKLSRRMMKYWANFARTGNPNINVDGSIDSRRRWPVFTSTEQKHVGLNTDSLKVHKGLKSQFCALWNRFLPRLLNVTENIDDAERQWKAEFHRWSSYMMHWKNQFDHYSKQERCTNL

[3] = target: 4-aminobutyrate aminotransferase, mitochondrial (Homo sapiens, UniProt P80404); test: Inhibition of GABA transaminase
Chain of 4-aminobutyrate aminotransferase, mitochondrial (P80404 whole entry): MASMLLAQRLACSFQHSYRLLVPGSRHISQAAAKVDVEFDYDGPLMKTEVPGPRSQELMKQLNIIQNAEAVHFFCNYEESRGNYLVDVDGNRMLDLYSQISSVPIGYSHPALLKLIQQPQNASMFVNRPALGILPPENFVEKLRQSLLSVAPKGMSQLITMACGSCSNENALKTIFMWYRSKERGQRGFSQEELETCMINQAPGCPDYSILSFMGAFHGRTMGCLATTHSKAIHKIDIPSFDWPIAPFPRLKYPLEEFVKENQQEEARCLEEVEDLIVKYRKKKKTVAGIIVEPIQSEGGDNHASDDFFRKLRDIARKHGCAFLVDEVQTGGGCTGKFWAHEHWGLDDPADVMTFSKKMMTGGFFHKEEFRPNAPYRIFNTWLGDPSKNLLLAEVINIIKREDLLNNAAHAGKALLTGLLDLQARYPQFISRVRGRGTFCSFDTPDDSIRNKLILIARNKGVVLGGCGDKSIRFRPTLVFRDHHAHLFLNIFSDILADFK

Chain of Acetylcholinesterase (O42275 whole entry): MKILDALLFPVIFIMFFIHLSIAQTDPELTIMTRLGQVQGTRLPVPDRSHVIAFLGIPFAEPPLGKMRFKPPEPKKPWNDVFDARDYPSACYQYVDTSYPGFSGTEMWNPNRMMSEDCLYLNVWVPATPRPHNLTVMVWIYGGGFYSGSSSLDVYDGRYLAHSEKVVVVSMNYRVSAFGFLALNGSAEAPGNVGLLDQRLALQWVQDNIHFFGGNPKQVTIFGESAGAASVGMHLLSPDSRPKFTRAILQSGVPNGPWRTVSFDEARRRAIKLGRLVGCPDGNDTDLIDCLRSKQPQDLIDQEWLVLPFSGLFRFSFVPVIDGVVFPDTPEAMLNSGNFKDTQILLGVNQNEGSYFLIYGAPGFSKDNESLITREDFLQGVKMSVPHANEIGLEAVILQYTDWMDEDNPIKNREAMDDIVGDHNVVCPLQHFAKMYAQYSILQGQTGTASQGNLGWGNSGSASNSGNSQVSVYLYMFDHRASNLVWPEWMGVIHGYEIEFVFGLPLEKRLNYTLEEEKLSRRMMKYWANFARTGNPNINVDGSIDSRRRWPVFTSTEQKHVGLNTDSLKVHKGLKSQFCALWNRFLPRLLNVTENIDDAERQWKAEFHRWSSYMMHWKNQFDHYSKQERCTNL

| Compound | IC50 (Acetylcholinesterase) | Activity [1] | also measured |
| --- | --- | --- | --- |
| NC(=S)N/N=C/c1ccc(O[C@@H]2OC[C@@H](OC(=O)c3ccccc3)[C@@H](OC(=O)c3ccccc3)[C@H]2OC(=O)c2ccccc2)cc1 | 46.4 µM | – | IC50 (Cholinesterase): 71.8 µM |
| CC(=O)OC[C@H]1O[C@@H](Oc2ccc(C=O)cc2)[C@H](OC(C)=O)[C@@H](OC(C)=O)[C@H]1OC(C)=O | 45.4 µM | inactive | – |
| CC(=O)OC[C@H]1O[C@@H](Oc2ccc(C=O)cc2)[C@H](OC(C)=O)[C@H](OC(C)=O)[C@@H]1OC(C)=O | – | inactive | Activity [2]: inactive |
| CC(=O)OC[C@H]1O[C@@H](Oc2ccc(/C=N/NC(N)=O)cc2)[C@H](OC(C)=O)[C@@H](OC(C)=O)[C@@H]1OC(C)=O | 143 µM | inactive | – |
| O=Cc1ccc(O[C@@H]2O[C@H](CO)[C@@H](O)[C@@H](O)[C@H]2O)cc1 | – | inactive | Activity [2]: inactive |
| CC(=O)OC[C@H]1O[C@@H](Oc2ccc(/C=N/NC(N)=S)cc2)[C@H](OC(C)=O)[C@@H](OC(C)=O)[C@@H]1OC(C)=O | 21.5 µM | inactive | – |
| NC(=S)N/N=C/c1ccc(O[C@@H]2O[C@H](CO)[C@@H](O)[C@H](O)[C@H]2O)cc1 | 22.9 µM | inactive | – |
| O=Cc1ccc(O[C@@H]2OC[C@@H](OC(=O)c3ccccc3)[C@H](OC(=O)c3ccccc3)[C@H]2OC(=O)c2ccccc2)cc1 | 35 µM | inactive | – |
| CO/N=C\c1ccc(O[C@@H]2OC[C@@H](OC(=O)c3ccccc3)[C@@H](OC(=O)c3ccccc3)[C@H]2OC(=O)c2ccccc2)cc1 | 3.08 µM | – | IC50 (Cholinesterase): 45.8 µM |
| CC(=O)OC[C@H]1O[C@@H](Oc2ccc(C=O)cc2)[C@H](OC(C)=O)[C@@H](OC(C)=O)[C@@H]1OC(C)=O | 1.5 µM | inactive | – |
| O=Cc1ccc(O[C@@H]2OC[C@@H](OC(=O)c3ccccc3)[C@@H](OC(=O)c3ccccc3)[C@H]2OC(=O)c2ccccc2)cc1 | 14 µM | – | IC50 (Cholinesterase): 64.3 µM |
| NC(=O)N/N=C/c1ccc(O[C@@H]2O[C@H](CO)[C@@H](O)[C@H](O)[C@H]2O)cc1 | 121 µM | inactive | – |
| OC[C@H]1O[C@@H](Oc2ccc(/C=N/O)cc2)[C@H](O)[C@@H](O)[C@@H]1O | – | inactive | – |
| O=Cc1ccc(O[C@@H]2OC[C@@H](O)[C@@H](O)[C@H]2O)cc1 | 0.2 µM | inactive | Ki (Acetylcholinesterase): 0.51 µM |
| CC(=O)OC[C@H]1O[C@@H](O[C@H]2[C@H](OC(C)=O)[C@@H](OC(C)=O)[C@H](Oc3ccc(C=O)cc3)O[C@@H]2COC(C)=O)[C@H](OC(C)=O)[C@@H](OC(C)=O)[C@H]1OC(C)=O | – | inactive | Activity [2]: inactive |
| CO/N=C\c1ccc(O[C@@H]2O[C@H](CO)[C@@H](O)[C@H](O)[C@H]2O)cc1 | 0.49 µM | inactive | Ki (Acetylcholinesterase): 0.13 µM |
| NC(=O)N/N=C/c1ccc(O[C@@H]2OC[C@@H](OC(=O)c3ccccc3)[C@@H](OC(=O)c3ccccc3)[C@H]2OC(=O)c2ccccc2)cc1 | 7.07 µM | – | IC50 (Cholinesterase): 48.7 µM |
| CC(=O)OC[C@H]1O[C@@H](Oc2ccc(/C=N/O)cc2)[C@H](OC(C)=O)[C@@H](OC(C)=O)[C@@H]1OC(C)=O | – | inactive | – |
| O=Cc1ccc(O)cc1 [4-HYDROXYBENZALDEHYDE] | – | – | IC50 [3]: 33.6 µM |
| CO/N=C\c1ccc(O[C@@H]2O[C@H](COC(C)=O)[C@@H](OC(C)=O)[C@H](OC(C)=O)[C@H]2OC(C)=O)cc1 | 15.1 µM | inactive | – |
| O=Cc1ccc(O[C@@H]2O[C@H](CO)[C@@H](O)[C@H](O)[C@H]2O)cc1 | 0.45 µM | inactive | Ki (Acetylcholinesterase): 0.73 µM |
